Test results published in ChEMBL document CHEMBL1124684, “Studies on prodrugs. 10. Possible mechanism of N-dealkylation of N-masked norfloxacins having several active methylene groups” (J Med Chem, 1989).

Key:
Mus musculus [1] = assay: Serum concentration of the liberated Norfloxacin after oral administration (100 mg/kg) in mice after 1.0h; ND is not detected; assay type: functional, organism-based
In short: (§1)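 Mice dosed orally at 100 mg/kg, suspended in 0.5% sodium carboxymethylcellulose. Animals killed by bleeding at 0.5, 1.0, 2.0 and 4.0 h; blood centrifuged, serum adjusted. NFLX in serum quantified by HPLC with UV detection at 280 nm. Stability of the masked compounds at pH 7.4 and 37 °C was checked beforehand by HPLC.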

Mus musculus [2] = assay: Serum concentration of the liberated Norfloxacin after oral administration (100 mg/kg) in mice after 4.0h; ND is not detected; assay type: functional, organism-based; in short: as §1
Mus musculus [3] = assay: Serum concentration of the liberated Norfloxacin after oral administration (100 mg/kg) in mice after 0.5 hr; ND is not detected; assay type: functional, organism-based; in short: as §1
Mus musculus [4] = assay: Serum concentration of the liberated Norfloxacin after oral administration (100 mg/kg) in mice after 2.0h; ND is not detected; assay type: functional, organism-based; in short: as §1
Mus musculus [5] = assay: Serum concentration of the liberated Norfloxacin after oral administration (100 mg/kg) in mice after 1.0 hr; assay type: functional, organism-based; in short: as §1
Mus musculus [6] = species: Mus musculus; assay: (§2) Compound was evaluated for Area under curve in mice; assay type: ADME, organism-based; parameters: concentration or dose not given beside the values; conditions: in vivo
[7] = as §2; assay type: ADME, organism-based; parameters: concentration or dose not given beside the values; conditions: mouse, in vivo
Mus musculus [8] = assay: Serum concentration of the liberated Norfloxacin after oral administration (100 mg/kg) in mice after 2.0 hr; assay type: functional, organism-based; in short: as §1
Mus musculus [9] = assay: (§3) Serum concentration of the liberated Norfloxacin after oral administration (100 mg/kg) in mice after 0.5 hr; assay type: functional, organism-based; in short: as §1
Mus musculus [10] = assay: Serum concentration of the liberated Norfloxacin after oral administration (100 mg/kg) in mice after 4.0h; assay type: functional, organism-based; in short: as §1
Mus musculus [11] = assay: Serum concentration of the liberated Norfloxacin after oral administration 100 mg/kg in mice after the 2.0 h; assay type: functional, organism-based; parameters: dose 100 mg/kg; in short: as §1
Mus musculus [12] = assay: Serum concentration of the liberated Norfloxacin after oral administration 100 mg/kg in mice after the 0.5 h; assay type: functional, organism-based; parameters: dose 100 mg/kg; in short: as §1
Mus musculus [13] = assay: Serum concentration of the liberated Norfloxacin after oral administration 100 mg/kg in mice after the 1.0 h; assay type: functional, organism-based; parameters: dose 100 mg/kg; in short: as §1
Mus musculus [14] = assay: Serum concentration of the liberated Norfloxacin after oral administration 100 mg/kg in mice after the 4.0 h; assay type: functional, organism-based; parameters: dose 100 mg/kg; in short: as §1
Mus musculus [15] = assay: as §3; assay type: functional, organism-based; in short: as §1; remark: listed apart in the source

Row | Compound | Serum concentration (Mus musculus [1]) | Serum concentration (Mus musculus [2]) | Serum concentration (Mus musculus [3]) | Serum concentration (Mus musculus [4]) | Serum concentration (Mus musculus [5]) [µg/mL] | AUC (Mus musculus [6]) [µg·h/mL] | AUC [7] [µg·h/mL] | Serum concentration (Mus musculus [8]) [µg/mL] | Serum concentration (Mus musculus [9]) [µg/mL] | Serum concentration (Mus musculus [10]) [µg/mL] | Serum concentration (Mus musculus [11]) [µg/mL] | Serum concentration (Mus musculus [12]) [µg/mL] | Serum concentration (Mus musculus [13]) [µg/mL] | Serum concentration (Mus musculus [14]) [µg/mL] | Serum concentration (Mus musculus [15]) [µg/mL]
1 | CCn1cc(C(=O)O)c(=O)c2cc(F)c(N3CCN(CC(C)O)CC3)cc21 (stereo not drawn) | Not detected | Not detected | Not detected | Not detected | – | – | – | – | – | – | – | – | – | – | –
2 | CCn1cc(C(=O)O)c(=O)c2cc(F)c(N3CCNCC3)cc21 [NORFLOXACIN] | – | – | – | – | 2.02 | 6.49 | 6.49 | 1.12 | 3.47 | 0.56 | 1.12 | 3.47 | 2.02 | 0.56 | –
3 | CCOC(=O)CN1CCN(c2cc3c(cc2F)c(=O)c(C(=O)O)cn3CC)CC1 | – | – | – | – | 1.37 | 3.9 | 3.9 | 0.38 | 3.77 | 0.42 | 0.38 | 3.77 | 1.37 | 0.42 | –
4 | CCn1cc(C(=O)O)c(=O)c2cc(F)c(N3CCN(C(C)C(C)=O)CC3)cc21 (stereo not drawn) | – | – | – | – | 1.68 | 5.71 | 5.71 | 1.67 | 2.63 | 0.63 | 1.67 | 2.63 | 1.68 | 0.63 | –
5 | CCn1cc(C(=O)O)c(=O)c2cc(F)c(N3CCN(CC#N)CC3)cc21 | – | – | – | – | 0.75 | 3.06 | 3.06 | 1.15 | 0.29 | 0.63 | 1.15 | 0.29 | 0.75 | 0.63 | –
6 | CCn1cc(C(=O)O)c(=O)c2cc(F)c(N3CCN(C(C)(C)C(C)=O)CC3)cc21 | Not detected | Not detected | Not detected | Not detected | – | – | – | – | – | – | – | – | – | – | –
7 | CCn1cc(C(=O)O)c(=O)c2cc(F)c(N3CCN(CC(C)=O)CC3)cc21 | – | – | – | – | 5.74 | 22.01 | 22 | 3.96 | 6.33 | 2.62 | 3.96 | – | 5.74 | 2.62 | 6.33
